Only a selection was taken, and hits are over-represented in it overall.
Biofilm kill mix = mixture kills Candida albicans biofilm cells; C. albicans biofilm persisters + clotrimazole, fluorescence viability; primary screen in compound mixtures of four per well; inhibition, % at 7.6 µM; 0.02% of 120,000 active;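 active = inhibition above 30.3% in the primary screen of four-compound pools, then above 30% when the compound was retested; inconclusive = passed the primary limit but could not be retested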;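 also: compounds exposed to preformed 24 h biofilms for 48 h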
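Probe or stimulus – Clotrimazole 50 µg/mL co-treatment · System – C. albicans biofilms · Schedule – 24 h biofilm formation, then 48 h compound exposure, 37 °C · Evaluation – percent inhibition of biofilm viability · Technique – 2-h Alamar Blue fluorescence, 535/590 nm excitation/emission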
ROMK primary = human ROMK K+ channel modulation, primary screen; 2% of 130,000 active; P48048; Tet-inducible ROMK, thallium flux fluorescence; actives lie on both sides; B-score at 10 µM;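 active = signal ratio slope over the read window, or its plate-corrected B-score, at least 3 SD from the plate mean, either direction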;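 also: B-score of the F/F0 ratio slope over 7 to 12 s after thallium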
Target sequence (P48048 whole entry, looked up): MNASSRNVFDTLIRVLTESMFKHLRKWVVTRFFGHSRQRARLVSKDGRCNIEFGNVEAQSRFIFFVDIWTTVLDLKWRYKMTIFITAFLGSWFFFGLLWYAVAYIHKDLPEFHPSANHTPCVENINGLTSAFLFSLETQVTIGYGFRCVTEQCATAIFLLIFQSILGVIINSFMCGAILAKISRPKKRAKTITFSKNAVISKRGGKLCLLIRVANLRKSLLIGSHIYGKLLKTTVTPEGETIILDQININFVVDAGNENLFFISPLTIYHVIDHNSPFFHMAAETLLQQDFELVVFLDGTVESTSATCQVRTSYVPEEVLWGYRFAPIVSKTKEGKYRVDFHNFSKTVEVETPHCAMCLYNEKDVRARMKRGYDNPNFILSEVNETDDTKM
ROMK retest = retested hit modulating human ROMK potassium channel. ROMK thallium flux, fluorescence ratio; hits give low values. shares compounds with ROMK primary. 54% of 3,000 active. normalized thallium flux (F/F0 slope) at 10 µM;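 active = Flux at 10 µM at least 3 SD below or above vehicle control mean in one or both replicates; inconclusive = no clear call, values can overlap the other calls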
Numbers stand for hits; i = inactive; ? = inconclusive; nt = not tested or not shown.

SMILES	Biofilm kill mix	ROMK primary	ROMK retest
CCN(CC)c1ccc(NC(=O)c2cccc(C)c2)cc1S(=O)(=O)Nc1ccccc1OC	i	i	nt
CCSc1nnc(NC(=O)NCC(F)(F)F)s1	nt	2.6	i
N=C1C(c2ccccc2)=C(O)CN1c1cccc(S(=O)(=O)NCc2ccco2)c1	i	nt	nt
CC1(C)CN(c2cccc(Br)c2)C1=O	i	2.1	i
NC(=O)C1CCCNC1 (configuration not stated)	i	nt	nt
COc1cc(C)c(-c2[nH]ncc2-c2csc(C)n2)c(O)c1	i	i	nt
Cc1cc(/C=N/NC(=O)C(O)(c2ccccc2)c2ccccc2)c(C)n1-c1ccccc1	i	2.7	0.097
Cc1ccc(-c2nn(-c3ccccc3)cc2CSC(=N)N)cc1	nt	nt	0.052
CC(C)(C)c1ccc(C(=O)Nc2ccc(NC(=O)C(=O)O)cc2)o1	i	i	nt
C=C(C)COc1ccc(-c2[nH]ncc2-c2ccc(OC)cc2)c(O)c1	i	nt	nt
CC1=NNC(=O)C1C(c1cccc(O)c1)C(C#N)C#N (configuration not stated)	i	-2.4	i
CC(C)(C)C(=O)NC(=S)NNC(=O)c1sc2ccccc2c1Cl	i	7.3	nt
CCSc1nnc(NC(=O)C(C)(C(F)(F)F)C(F)(F)F)s1	nt	i	nt
COc1cc(CNCCc2ccc(S(N)(=O)=O)cc2)ccc1OCC(=O)N1CCCCC1	i	nt	nt
CCOc1cc(S(=O)(=O)NCc2ccccc2)ccc1Br	i	i	nt
COCCNC(=O)Cn1cc(S(=O)(=O)N2CCN(c3ccccc3F)CC2)c2ccccc2c1=O	i	-2.3	i
Nc1cc(N)nc(CS)n1	i	i	nt
Cn1c(=O)c2[nH]c(-c3ccccc3)c(O)c2n(C)c1=O	i	nt	nt
N#C/C(=C\c1cccc([N+](=O)[O-])c1)c1nnc2n1CCCCC2	i	-4.44	0.046
CCOC(=O)CSC1=NC(=O)/C(=C\c2ccc(OC(C)=O)cc2)S1	nt	nt	0.04
CS(=O)(=O)c1nc(-c2ccco2)cc(C(F)(F)F)n1	nt	-3.6	0.057
CCCS(=O)(=O)c1c(S(=O)(=O)CCC)c2cnccn2c1C(=O)c1ccc(CC)cc1	i	-4.1	0.066
Cc1cc(N=Nc2ccc(C)c(N=Nc3cc(C)c(N)cc3N)c2)c(N)cc1N	i	nt	nt
CCN(CC)S(=O)(=O)c1ccc(Cl)c(NC(=O)COC(=O)c2c(C)noc2C)c1	i	nt	nt
Cc1c(C(=O)c2ccccc2)c(=O)n(C)c(=O)n1C	i	i	nt
SMILES	Biofilm kill mix	ROMK primary	ROMK retest
Cc1cccc(-n2c3nc(=O)[nH]c(=O)c-3cc3c(C)nn(-c4ccccc4)c32)c1C	i	nt	nt
COc1ccc(N/N=C(\C#N)C(=N)N2CCCCC2)cc1	i	nt	nt
COc1ccc(OCCOCCOc2ccc(C)cc2[N+](=O)[O-])cc1	i	i	nt
COc1cc(/C=C2/C(=O)ON=C2c2ccccc2)ccc1O	i	-6.8	0.044
COc1ccc(-c2nc(CN3CCC(C(=O)N4CCc5ccccc54)CC3)c(C)o2)cc1OC	nt	nt	?
COc1ccc(Nc2ncnc3scc(-c4ccc(OC)cc4)c23)cc1	i	i	0.066
O=C(O)CSc1ccc(NC(=O)Nc2ccccc2F)cc1	i	nt	nt
Cc1nn(Cc2ccccc2)c2c1C(c1ccc(Cl)cc1)C(C#N)=C(N)O2 (configuration not stated)	i	-2.86	0.0588
CN(c1ccccc1)c1ccc(/C=C(\C#N)c2nnc3n2CCCCC3)cc1[N+](=O)[O-]	i	nt	nt
CCSc1nnc(NC(=O)C(CC)(C(F)(F)F)C(F)(F)F)s1	nt	i	i
ON/C=N/C(=S)Nc1ncc(C(F)(F)F)cc1Cl	i	i	nt
CC(=O)c1c(C)[nH]c(-c2ccccc2)nc1=S	i	nt	nt
O=C(Nc1cccc(Cl)c1)Nc1ccnc(-c2cccnc2)n1	i	2.4	i
C=CCn1c(Cc2ccccc2)nnc1SCc1nc2ccccc2c(=O)[nH]1	i	i	nt
Cc1csc2nc3cc(C(N)=O)ccc3c(=O)n12	i	nt	i
COC(=O)C1=C(C)N(C)C(=O)/C1=C\c1ccco1	nt	i	nt
Cc1ccc(NC2=C/C(=N/S(=O)(=O)c3cccs3)c3ccccc3C2=O)cc1C	i	i	nt
O=C(NC(=S)Nc1ccccc1)c1cncc(C#Cc2ccccc2)c1	i	i	nt
COc1ccc(F)cc1C(=O)C1CCCN(C(=O)C2=C(C)OCCO2)C1 (configuration not stated)	i	i	nt
Cc1ccc(NC2c3ncccc3C(=O)N2Cc2ccco2)c(C)c1 (configuration not stated)	i	i	nt
CC(=O)Nc1ccc(S(=O)(=O)N2CCCC2C(=O)Nc2ccc3c(c2)OCCO3)cc1 (configuration not stated)	i	i	nt
OCCC1CN(Cc2cc(F)ccc2-n2cccn2)CCN1Cc1ccc(F)cc1 (configuration not stated)	i	nt	nt
Cc1cccc(NC(=O)C2(c3cccs3)CCOCC2)n1	i	nt	nt
COc1ccc(N2CC(NC(=O)N3CCc4ccccc43)CC2=O)cc1OC (configuration not stated)	i	i	nt
N=c1n(Cc2ccccc2)c2ccccc2n1CC(O)COc1ccc(Cl)cc1Cl (configuration not stated)	i	i	nt
C=CCn1c(SCc2c(C)noc2C)nc2ccccc2c1=O	nt	i	nt
O=c1oc(/C=C/c2ccccc2)nc2sc3c(c12)CCC3	nt	-3.7	0.045
CC(=O)Nc1cccc(OCCCNS(=O)(=O)c2ccc(F)cc2)c1	i	nt	nt
